# An excerpt weighted towards active compounds, which were near 2.4% of everything screened.
# DNA FID counter: displaces DNA intercalator in HCV helicase counter-screen | DNA fluorescent intercalator displacement, fluorescence | inhibition, % at 7.9 µM | actives 0.17% (n = 290,000) | AID 1845; in the data active means inhibition above about 37%;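 further: higher means more ethidium bromide displaced from hairpin DNA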
# Apaf1 inhib: inhibitors of human Apaf-1 apoptosome; actives 0.71% (n = 330,000); AID 489030; O14727; inhibition, % at 20 µM; reconstituted apoptosome caspase-3 activity, DEVD-Rh110 fluorescence; active means inhibition of at least 40% at 20 µM
# Target sequence (O14727 whole entry, looked up): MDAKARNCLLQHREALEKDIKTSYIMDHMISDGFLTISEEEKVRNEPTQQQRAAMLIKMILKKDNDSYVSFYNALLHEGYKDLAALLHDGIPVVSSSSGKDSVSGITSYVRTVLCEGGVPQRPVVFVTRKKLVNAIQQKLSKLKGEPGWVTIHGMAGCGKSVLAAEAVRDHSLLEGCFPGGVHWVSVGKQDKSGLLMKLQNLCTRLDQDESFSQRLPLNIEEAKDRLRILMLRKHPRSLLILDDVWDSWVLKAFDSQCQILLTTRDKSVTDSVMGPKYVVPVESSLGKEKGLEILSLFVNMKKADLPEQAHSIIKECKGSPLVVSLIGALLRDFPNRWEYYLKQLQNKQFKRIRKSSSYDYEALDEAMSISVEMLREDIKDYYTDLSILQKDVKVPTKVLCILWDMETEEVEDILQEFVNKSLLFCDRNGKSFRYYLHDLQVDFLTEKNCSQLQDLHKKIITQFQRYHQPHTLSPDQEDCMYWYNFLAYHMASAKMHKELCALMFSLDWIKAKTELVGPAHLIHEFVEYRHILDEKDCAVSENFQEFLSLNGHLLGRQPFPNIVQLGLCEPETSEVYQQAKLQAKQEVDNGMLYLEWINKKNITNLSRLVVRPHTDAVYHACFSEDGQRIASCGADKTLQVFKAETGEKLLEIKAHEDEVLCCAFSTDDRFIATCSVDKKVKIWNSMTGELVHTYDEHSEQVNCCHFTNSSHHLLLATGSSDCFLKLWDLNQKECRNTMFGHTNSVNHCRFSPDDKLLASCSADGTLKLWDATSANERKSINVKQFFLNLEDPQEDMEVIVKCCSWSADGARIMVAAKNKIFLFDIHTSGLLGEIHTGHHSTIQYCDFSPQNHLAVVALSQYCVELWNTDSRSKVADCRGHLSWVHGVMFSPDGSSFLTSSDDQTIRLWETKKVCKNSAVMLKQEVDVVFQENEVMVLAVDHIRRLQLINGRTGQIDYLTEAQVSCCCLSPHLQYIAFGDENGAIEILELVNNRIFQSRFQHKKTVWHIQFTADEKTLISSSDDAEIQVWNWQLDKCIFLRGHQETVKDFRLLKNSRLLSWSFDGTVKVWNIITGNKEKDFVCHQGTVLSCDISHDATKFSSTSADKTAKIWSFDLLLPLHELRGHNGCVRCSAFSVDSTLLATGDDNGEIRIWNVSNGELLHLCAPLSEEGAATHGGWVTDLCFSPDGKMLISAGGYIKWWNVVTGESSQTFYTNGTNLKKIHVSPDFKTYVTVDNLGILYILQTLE
#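 System: reconstituted apoptosome with Apaf-1, cytochrome c, caspase-9, procaspase-3, dATP; Signal: Rh110 fluorescence intensity; Schedule: 30 min compound preincubation, 50 min activation, room temperature; Reagent: cytochrome c trigger plus (Z-DEVD)2-Rh110 caspase-3 substrate.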
# ANO1 block: mouse TMEM16A channel inhibition, primary screen; normalized B-score (activity score, 25-100; higher = stronger inhibition) at 10 µM; Q8BHY3; actives 1.2% (n = 310,000); HEK293 TMEM16A/YFP iodide influx fluorescence, ionomycin; AID 588511;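 active means ratio plate-corrected score three or more library SD toward inhibition, starting fluorescence score within five deviations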;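 further: score derived from kinetic fluorescence span divided by baseline fluorescence per well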
# ANO1 activ: activators or potentiators of mouse TMEM16A chloride channel; B-score at 10 µM; HEK293 TMEM16A/YFP-H148Q/I152L, iodide quench fluorescence; active compounds read low; actives 0.3% (n = 340,000);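 active means fluorescence-ratio B-score plate-corrected deviation score at least 3 library SD below zero, with starting fluorescence score within 5 deviations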;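 further: channel opened by trigger with iodide after compound preincubation; score built on the fluorescence ratio of max minus min over baseline; more negative score means more quench and so TMEM16A activation or potentiation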
# UBC13 inh: blocks human UBC13 polyubiquitin chain formation; AID 485273; actives 0.47% (n = 330,000); inhibition, % at 20 µM; TR-FRET; P61088; in the data active means inhibition above about 45%, passing the limit was not always enough
# Apaf-1 inh conf2: Apaf-1 inhibition, single-dose confirmed; shares compounds with Apaf1 inhib; reconstituted apoptosome, caspase-3 DEVD-Rh110 fluorescence; inhibition, % at 20 µM; actives 25% (n = 1,800); AID 504614;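 active means mean inhibition of at least 40% at 20 µM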
# Rh110 quench: interferes with Rh110 fluorescence, flagging false Apaf-1 inhibitors; shares compounds with Apaf1 inhib; Rh110 fluorescence interference, quenched caspase reaction; activation (fluorescence interference), % at 20 µM; 1,800 tested, under 10 active;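 active means signal rise of 40% or more at 20 µM, treated as a fluorescence artifact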
# Fluor interf inh: Apaf-1 inhibitor counter-screen fluorescence artifact | shares compounds with Apaf1 inhib | fluorescence interference counterscreen, Apaf-1 assay format | IC50, µM | 460 tested, under 10 active; call rule not given here
# A number is an active result; - = inactive; ? = inconclusive; . = no result given; ! = repeats disagree.
SMILES,DNA FID counter,Apaf1 inhib,ANO1 block,ANO1 activ,UBC13 inh,Apaf-1 inh conf2,Rh110 quench,others
COc1ccc(CNC(=O)COC(=O)CO/N=C(\C)c2ccc3c(c2)OCO3)cc1,.,-,-,-,-,.,.,
O=C1C(Nc2cccc(O)c2)=C(N2CCCCC2)C(=O)c2ccccc21,-,88.0,-,-,-,90.9,-,Fluor interf inh=-
CCNCc1cc(Br)c(OCC(=O)Nc2ccccc2)c(OC)c1,-,-,-,-,-,.,.,
CCN(CC)S(=O)(=O)c1ccc(C(=O)OCC(=O)c2ccc3c(c2)NC(=O)CO3)cc1,-,-,-,-,-,.,.,
CC1CCN(CC2C(=O)O[C@@H]3C[C@@]4(C)CCC[C@H](C)C4=C[C@H]23)CC(C)(C)C1 (stereo partly drawn),-,-,-,-,-,.,.,
CCN(c1ccccc1)c1cc2ccccc2c(=O)[nH]1,-,96,-,-,-,59,-,Fluor interf inh=-
COc1ccc2noc3c2c1C(=O)c1ccccc1-3,.,78,-,-,-,44,-,Fluor interf inh=59
COc1cccc(N2CCN(CC(=O)Nc3ccccc3C(=O)NCCc3ccccc3)CC2)c1,.,49.5,.,-,-,-,-,
CCCc1nc2nc(C)c(NS(=O)(=O)c3ccc(Cl)cc3)c(=O)n2[nH]1,-,-,-,-,-,.,.,
CNC[C@@H]1Oc2ccc(NC(=O)Nc3ccccc3)cc2C(=O)N([C@@H](C)CO)C[C@H]1C,.,-,.,-,-,.,.,
CCN(CC)S(=O)(=O)c1cccc(NC(=O)C2SC(=Nc3ccc(C)cc3C)C(C(=O)NCC3CCCO3)=C2N)c1 (stereo not drawn),-,45,-,-,-,-,-,
CCCOc1cc(NCc2ccccc2)c2ncn(C(C)C)c2c1,.,44.2,.,-,-,54.2,-,Fluor interf inh=-
CCOC(=O)C1CCCN(C2=C(NS(=O)(=O)c3ccc(Br)cc3)C(=O)c3ccccc3C2=O)C1 (stereo not drawn),-,67.0,-,-,-,48.1,-,
CCc1ccc(-c2cc(C)no2)cc1S(=O)(=O)NCc1ccc(OC)c(OC)c1,-,-,-,-,-,.,.,
O=C(COC(=O)COc1ccc(Br)cc1)NCc1ccc2c(c1)OCO2,.,-,.,-,-,.,.,
O=C(O)c1ccccc1C(=O)Nc1ccccn1,-,-,-,-,-,.,.,
CCOC(=O)c1c(/N=C/c2cccc([N+](=O)[O-])c2O)sc(C)c1C,-,-,-,-,-,.,.,
COc1cccc(/C=C2/Sc3ccc(C(=O)NCCCN4CCCC4)cc3NC2=O)c1,-,-,-,-,-,.,.,
O=C(Cc1cc(=O)[nH][nH]1)N/N=C/c1cccc2ccccc12,-,53.6,-,-,-,-,-,
O=C1C(NS(=O)(=O)c2cccs2)=C(N2CCN(c3cccc(Cl)c3)CC2)C(=O)c2ccccc21,-,57.8,-,-,-,-,-,
CN1CCN(CCc2nc3cc(NC(=O)COc4ccccc4)ccc3n2C)CC1,-,57,-,-,-,-,-,
COc1cc2[nH]c(=O)n(CCCC(=O)N3CC=C(c4ccccc4)CC3)c(=O)c2cc1OC,-,-,-,-,-,.,.,
CC(C)CNC(=O)CN1c2cccc3cccc(c23)S1(=O)=O,-,-,-,-,-,.,.,
CCCCN(C(=O)CSc1nnc(-c2ccco2)o1)c1c(N)n(Cc2ccccc2)c(=O)[nH]c1=O,-,-,-,-,-,.,.,
Cc1ccc(C2OC(=O)c3ccccc32)cc1 (stereo not drawn),-,-,-,-,-,.,.,
SMILES,DNA FID counter,Apaf1 inhib,ANO1 block,ANO1 activ,UBC13 inh,Apaf-1 inh conf2,Rh110 quench,others
O=C(O)c1ccc(S(=O)(=O)/N=C2\C=C(Nc3ccccc3F)C(=O)c3ccccc32)cc1,-,96.3,-,-,-,98.2,-,Fluor interf inh=-
CSCCC(NC(=O)c1ccccc1Br)C(=O)N1CCN(C(C)=O)CC1 (stereo not drawn),.,48.1,.,-,-,-,-,
Cc1[nH]n(-c2ccccc2)c(=O)c1C(C[N+](=O)[O-])c1ccc(F)cc1 (stereo not drawn),-,93.8,-,-,-,-,-,
Cc1ccc(Oc2nnc(-c3ccc(C)cc3)c3ccccc23)cc1,-,-,-,-,-,.,.,
CCO[C@@H]1OC(C(=O)N2CCN(Cc3ccc4c(c3)OCO4)CC2)=C[C@H](c2ccc(C(F)(F)F)cc2)[C@H]1CCCO,-,41.8,-,-,-,-,-,
COc1ccc(C(=O)CCc2ccccc2)c(O)c1,.,-,-,-,-,.,.,
Cc1noc(C)c1COc1ccc(C(=O)OCC(=O)Nc2c(C)n(C)n(-c3ccccc3)c2=O)cc1,-,-,-,-,-,.,.,
O=c1cc(N2CCCCC2)c(-c2ccccc2)nn1Cc1ccc(Cl)cc1,-,-,-,-,-,.,.,
O=c1[nH]c2ccccc2cc1CN(Cc1ccco1)S(=O)(=O)c1ccccc1,-,-,-,-,-,.,.,
COc1cccc2sc3cc(C#CC4(O)CCCCC4)ccc3c(=O)c12,.,40.1,.,-,?,-,-,
COc1ccccc1NC1=C(N2CCCCC2)C(=O)c2ccccc2C1=O,-,95.0,-,-,-,95.2,-,Fluor interf inh=-
Cc1nn(-c2ccccc2)c(N2CCCC2)c1/C=C1\N=C(c2ccc(OC(C)C)cc2)OC1=O,-,51.7,-,-,-,-,-,
CCN(CC)c1ccc(N2C(=NC(=O)C3CC3)SC3CS(=O)(=O)CC32)cc1 (stereo not drawn),-,-,-,-,-,.,.,
COC(=O)c1nn(-c2ccc(OC)cc2)c(=O)cc1NN,-,42,-,-,-,-,-,
CCOC(=O)NC(O)C(=O)c1cccs1 (stereo not drawn),-,-,-,-,-,.,.,
COc1ccc(CC(=O)NCCC2=CCCCC2)cc1,-,-,-,-,-,.,.,
Cc1c(CCOC(=O)c2ccc(Cl)cc2Cl)sc[n+]1CC(=O)c1ccccc1,.,55.9,.,-,-,-,-,
COc1ccc(OC)c(S(=O)(=O)Oc2ccc(N)c3ccccc23)c1,.,69,-,-,-,-,-,
CC(C)CNC(=O)CN(C)S(=O)(=O)c1ccc(F)cc1,-,-,-,-,-,.,.,
COCCCNC(=O)c1c(N)n(-c2ccc(S(N)(=O)=O)cc2)c2nc3ccccc3nc12,-,-,-,-,-,.,.,
Cc1cc(C)cc(OCC(=O)Nc2ccc(N3CCCC3)cc2)c1,-,41,-,-,-,-,-,
CCOC(=O)N1CCC(N2CCCC(C(=O)c3ccccc3OC)C2)CC1 (stereo not drawn),-,-,-,-,-,.,.,
CCN1/C(=C/C=C/c2sc3ccccc3[n+]2CC)Sc2ccccc21,.,90,-,-,-,51,-,Fluor interf inh=-
